# Test: Toxicity liver stage against HepG2, at 10uM
# Format: cell-based
# Parameters: test concentration 10 uM, cell line HepG2-A16-CD81EGFP
# Details: human, HepG2-A16-CD81EGFP cells; read-out: INHIBITION
# How it was run: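 Uninfected HepG2-A16-CD81EGFP cells, 3 × 10^3 per well, 1536-well, plated on prespotted compound at 10 μM final, parasite-free screening media added to match infected plates; puromycin 10 μM positive, DMSO 0.5% negative; run in parallel with 48 h PbLuc assay at 37 °C, 5% CO2; viability by CellTiter-Glo luminescence, normalized to controls.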
row,SMILES,cytotoxicity at 10 µM
1,Cc1csc(CN(C)C(=O)C2CCC(=O)N(CCN(C)C)C2)n1 (centres undefined),15.6%
2,CNC(=O)C(C)(C)N1CCC[C@H]1C(=O)NC1CCCC1,-3.01%
3,COc1ccc2c(c1)nc1n2[C@@H](CNCc2nccs2)COC1,-1.57%
4,CCNC(=O)N1C[C@@H]2OCC(=O)N(C)[C@@H]2C1,7.65%
5,CCNC(=O)N1CC[C@H]2CC(=O)N(C3CCCCC3)CC[C@H]2C1,-1.08%
6,CCNC(=O)NC[C@H]1COCc2nc3cc(C)ccc3n21,3.72%
7,CN1C[C@@H](O)[C@]2(CCN(C(=O)c3ccccc3)C2)S1(=O)=O,0.148%
8,CC(=O)NCC(=O)N1CCOC2(CCCN(c3ccc(C)nn3)C2)C1 (centres undefined),0.876%
9,CCO[C@@H]1CC[C@H]2[C@H]1OCCN2Cc1ccc(F)cc1,10.3%
10,CC(=O)N1CCC2(CC1)CC(NC(=O)N(C)C)c1cc(C)ccc12 (centres undefined),4.3%
11,CCC(=O)N1CCC2(CC1)CC(Oc1ccccc1)CO2 (centres undefined),7.69%
12,CC(C)NC(=O)c1cc2c(s1)CCN2C(=O)CN(C)C,1.94%
13,Cc1cc(C(F)(F)F)nc(N2CCN3CCCC3C2)n1 (centres undefined),4.78%
14,Cc1cc(-c2cc3nc(C)c(C)c(NCC4COCCO4)n3n2)no1 (centres undefined),8.97%
15,CCCc1cc(C(=O)NC(C)c2ccccc2)n(C)n1 (centres undefined),-4.45%
16,CCc1noc(CCC(=O)N[C@@H]2CC[C@@H](n3ccnc3)[C@@H]2O)n1,-15.5%
17,Cc1ccc2c(c1)C(=O)NCC1(CCN(C(=O)c3ccnn3C)CC1)O2,-16.6%
18,O=c1[nH]c(N2CCCCC2)nc2c1CCN(Cc1cccnc1)C2,-3.07%
19,CCCC(=O)N1CCN(Cc2cc(-c3ccncc3)nn2C)CC1,-27.1%
20,CS(=O)(=O)N1CCN(Cc2cccs2)CC(C(N)=O)C1 (centres undefined),18%
21,CN(C)CC1(O)CCN(S(=O)(=O)c2cccc(F)c2)C1 (centres undefined),2.36%
22,CN(C(=O)C1CCOCC1)[C@@H]1CCC[C@@H](N2CCCC2)[C@@H]1O,-6.22%
23,Cc1ccc(C(=O)NC2CCCN(C)C2)c(=O)[nH]1 (centres undefined),-6.96%
24,CC(C)Cc1noc(CN2CCCC(CNS(N)(=O)=O)C2)n1 (centres undefined),-4.88%
25,CC(=O)NCc1ccc(C(=O)N2CCCc3c(F)ccc(C)c32)cc1,-3.26%
26,COc1c(C2CCCN2CC(=O)N(C)c2nccs2)c(C)nn1C (centres undefined),3.37%
27,Cc1cc(NCCC(=O)NC2CCCCC2)nc(-c2ccncc2)n1,-5.37%

row,SMILES,cytotoxicity at 10 µM
1,CCOC(C)c1nc(CN2CCN(c3ncc(C)cn3)CC2)cs1 (centres undefined),-0.509%
2,CC(C)(C)N1CCN(C(=O)c2cccnc2-n2cncn2)CC1,4.22%
3,CC(C)CNC(=O)CNC(=O)NC(c1nccs1)C1CC1 (centres undefined),-6.66%
4,Cc1nc(C(=O)N(C)CC2CCCO2)nn1-c1ccccc1C(C)C (centres undefined),-3.62%
5,CNC(=O)C1CCCCN1C(=O)c1n[nH]c(=O)c2ccccc12 (centres undefined),0.0666%
6,Cc1ccc(C)c(CN2CCOC(c3noc(C)n3)C2)c1 (centres undefined),5.12%
7,Cc1nn(C)c(C)c1NC(=O)CN1CCc2c(nc(C(C)C)n2C)C1,-8.02%
8,O=C(c1ccsc1)N1CCC2(CC1)CCN(S(=O)(=O)C1CC1)CC2,-109%
9,O=C(N[C@@H]1CN(Cc2ccco2)[C@@H]2CCCO[C@@H]21)c1cscn1,-105%
10,O=C1CC(c2ccncc2)C2(CCN(Cc3cccnc3)CC2)N1 (centres undefined),6.26%
11,CCS(=O)(=O)N1CCC2(CCC2NC(=O)c2ccn(C)c2)CC1 (centres undefined),-2.11%
12,O=C(c1ccc[nH]1)N1C[C@H]2CN(Cc3cccc(F)c3)C(=O)[C@H]2C1,3.99%
13,Cc1cc(C)n(CCCN(C)c2cc(C3CC3)ncn2)n1,-0.609%
14,CN1CCN(C[C@@H]2CN(C3Cc4ccccc4C3)C[C@@H]2CO)CC1,8.29%
15,O=S(=O)(c1cccnc1)N1CCCCC1CCN1CCOCC1 (centres undefined),-3.03%
16,CCC(C(=O)NCC1=CCN(C)CC1)c1ccccc1 (centres undefined),-7.66%
17,CO[C@H]1CN(C(C)C)C[C@@H]1NC(=O)Nc1ccc2oc(C)cc2c1,0.0448%
18,COc1ccc(N2CCN(C(=O)CCc3n[nH]c(C)n3)CC2=O)cc1,-0.524%
19,Cc1ccc(C(C(=O)O)N(C)CCN2CCOCC2)c(F)c1 (centres undefined),4.28%
20,O=C(NCc1csc(-c2cnccn2)n1)c1cnn2c1CCCC2,0.209%
21,O=C(O)CN(Cc1ccsc1)CC1CCCO1 (centres undefined),-4.39%
22,CCc1ccc(CN(C)C(=O)c2ccc(CSc3nnc[nH]3)o2)nc1,-2.19%
23,O=C(O)c1ccnc(-c2ccnc(NCCc3ccc(F)cc3)n2)c1,1.74%
24,CN(C)c1ccccc1C(=O)N1CCOC2(CNCCOC2)C1 (centres undefined),-1.08%
25,Cc1ccccc1-n1cc(-c2ccnc(N[C@@H](CO)C(C)C)n2)cn1,-3.39%
26,CN(C)C(=O)c1cccnc1-c1ccc2c(c1)OCCO2,5.73%
27,CCn1cc(-c2cc(C(F)(F)F)n(CCCN)n2)cn1,-7.86%

row,SMILES,cytotoxicity at 10 µM
1,Cc1nc(-c2ccccc2)sc1CNC1CCc2ncnn2C1 (centres undefined),-4.07%
2,O=C(NCC1CCOC1)c1csc(-c2ccc(Cl)cc2)n1 (centres undefined),-11.6%
3,O=C(Cc1ccc2c(c1)CCC2)NCCNc1cnccn1,-0.037%
4,COCCN1CCC(CNC(=O)C2(c3ccc(F)cc3)CCC2)CC1,-4.45%
5,CCS(=O)(=O)N1CCC(NC(=O)c2cc(C)ccc2O)CC1,-8.92%
6,Cn1cc(CC2CCN(C(=O)NCc3cccc(C#N)c3)C2)cn1 (centres undefined),-12.3%
7,Cc1cc(C(=O)N2CCCC(n3nc(C)cc3C)C2)on1 (centres undefined),-7.69%
8,CN1C(=O)CCC12CCC(NCc1ccsc1)CC2 (centres undefined),3.56%
9,CNC(=O)CN1CC[C@H]2CN(C(=O)c3cccc(C)c3)C[C@H]2C1,-2.45%
10,COCCN1CCc2ncnc(-c3ccccc3)c2CC1,9.99%
11,C[C@H]1CN(c2ccccn2)C[C@@]12CCN(c1cccnc1)C2=O,-2.62%
12,Cc1ccsc1C(=O)N1CCc2ncc(CN3CCCC3)n2CC1,-111%
13,O=C1N(CC2CCCC2)CCC12CCN(c1ncc(F)cn1)CC2,11.2%
14,Cc1nnc(N2CCCC3(CN(Cc4nccs4)CCO3)C2)o1 (centres undefined),2.08%
15,COc1ccc(CN2CCC3(CCN(c4cccnc4)C3=O)C2)cc1 (centres undefined),5.16%
16,CN(C)c1ncc(-c2cccc(F)c2)c(C2CNCCO2)n1 (centres undefined),-29.9%
17,Cc1oncc1C(=O)N1CC[C@@H]2[C@@H]1CC(=O)N2Cc1cccnc1,5.44%
18,O=C1COC2(CCN(CC3CCC3)CC2)CN1c1cncnc1,-1.11%
19,CN(C)C[C@H]1C[C@@H]2CN(Cc3ccoc3)C[C@@H]2O1,4.85%
20,COCCN1C[C@@H](C)[C@@]2(COCCN(C(=O)c3cnc(C)cn3)C2)C1,-0.665%
21,CCN1Cc2nccn2CC(COCc2csc(C)n2)C1 (centres undefined),3.86%
22,COCC1CC2(CCN(Cc3ccccn3)CC2)CN1c1ncccn1 (centres undefined),14.4%
23,Cc1nc(CO[C@@H]2CC[C@H]3[C@H]2OCCN3Cc2cccnc2)cs1,-1.43%
24,COCCN(C)CC(=O)N1C[C@@H]2CC[C@H]1CN(C(=O)c1ccncc1)C2,-0.908%
25,O=C1NCC2(CCC(C(=O)N3CCCC(O)C3)CC2)Oc2ccccc21 (centres undefined),-24.1%

# From ChEMBL document CHEMBL4513216, “Probing the Open Global Health Chemical Diversity Library for Multistage-Active Starting Points for Next-Generation Antimalarials” (ACS Infect Dis, 2020)
